Experiments:
[1] = species: Mus musculus; assay: Oral potency tested by using anti-mescaline test; assay type: functional
How it was run: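 Mice; mescaline was given to evoke hallucinogen-type behaviour, and the test compound was dosed orally to antagonise it. Potency is the ED50 in mg/kg po. Some ED50s are the average of three measurements.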

[2] = target: D(2) dopamine receptor (Mus musculus, UniProt P61168); assay: In vitro binding affinity towards dopamine receptor D2
[3] = target: Serotonin 2 (5-HT2) receptor (Mus musculus, UniProt Q02152+P34968+P35363); assay: In vitro binding affinity for serotonin 5-hydroxytryptamine (5-HT) 2 receptors; assay type: protein assay
[4] = target: Sigma non-opioid intracellular receptor 1 (Mus musculus, UniProt O55242); assay: In vitro binding affinity for the mouse sigma opioid receptor
[5] = species: Mus musculus; assay: Potency was tested using Anti mescaline test(Intra peritoneal); assay type: functional
How it was run: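 Mouse mescaline-antagonism test with the test compound given intraperitoneally. Read-out is the ED50 in mg/kg ip.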

[6] = species: Rattus norvegicus; assay: Oral potency tested using 5HTP induced head twitch test; assay type: functional
[7] = species: Mus musculus; assay: Oral potency tested using apomorphine induced climbing test; assay type: functional
[8] = Oral potency by using Anti aggression test; assay type: functional
How it was run: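 Mice were held in prolonged isolation, then exposed to intruders. The aggressive response was scored after oral dosing of the test compound. Potency is the ED50 in mg/kg po.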

[9] = species: Mus musculus; assay: Oral potency by using Anti aggression test

D(2) dopamine receptor, sequence (P61168 whole entry): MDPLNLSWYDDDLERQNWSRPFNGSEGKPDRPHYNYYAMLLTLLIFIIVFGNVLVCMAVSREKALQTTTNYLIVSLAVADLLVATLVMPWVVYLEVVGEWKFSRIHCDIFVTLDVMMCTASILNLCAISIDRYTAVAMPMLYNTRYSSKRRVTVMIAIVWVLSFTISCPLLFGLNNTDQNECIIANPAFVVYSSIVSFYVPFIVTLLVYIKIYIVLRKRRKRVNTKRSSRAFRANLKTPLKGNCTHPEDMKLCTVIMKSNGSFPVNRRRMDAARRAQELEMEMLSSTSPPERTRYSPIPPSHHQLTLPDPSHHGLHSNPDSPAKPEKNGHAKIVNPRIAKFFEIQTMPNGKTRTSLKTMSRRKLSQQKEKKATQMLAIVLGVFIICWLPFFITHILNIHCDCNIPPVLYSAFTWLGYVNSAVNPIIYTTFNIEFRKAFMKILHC
Sigma non-opioid intracellular receptor 1, sequence (O55242 whole entry): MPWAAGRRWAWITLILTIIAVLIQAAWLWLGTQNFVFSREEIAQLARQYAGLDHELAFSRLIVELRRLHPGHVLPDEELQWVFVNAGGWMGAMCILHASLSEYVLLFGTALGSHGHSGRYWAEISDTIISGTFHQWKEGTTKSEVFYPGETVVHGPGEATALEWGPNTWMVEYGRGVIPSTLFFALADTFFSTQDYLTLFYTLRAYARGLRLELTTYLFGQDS

SMILES	IC50 [2]	Ki [3]	Ki [4]	ED50 [1]	ED50 [5]	ED50 [6]	ED50 [7]	ED50 [8]	ED50 [9]
O=C(CC1CCN(CCc2ccccc2)CC1)c1ccc(F)cc1	42 nM	8 nM	8 nM	4.1 mg/kg					
Fc1ccc(COCC2CCN(Cc3ccncc3)CC2)cc1.O=C(O)/C=C/C(=O)O	> 10000 nM		2 nM		< 10 mg/kg				
O.O=C(CC1CCN(CCc2c[nH]c3ccccc23)CC1)c1ccc(F)cc1	7 nM	3.6 nM	26 nM	< 10 mg/kg					
O=C(O)/C=C\C(=O)O.c1ccc(CCCOC2CCN(Cc3ccccc3)CC2)cc1	8100 nM		2 nM		< 10 mg/kg				
O=C(CC1CCN(Cc2ccc(F)cc2)CC1)c1ccc(F)cc1	608 nM	26 nM	3 nM	4.5 mg/kg		< 10 mg/kg	< 10 mg/kg	4.5 mg/kg	
O.O=C(O)/C=C\C(=O)O.c1ccc(CN2CCC(COCc3ccc(-c4ccccc4)cc3)CC2)cc1	1850 nM	47 nM	20 nM		10 mg/kg				
O.O=C(O)/C=C\C(=O)O.c1ccc(CN2CCC(COc3cccnc3)CC2)cc1	> 10000 nM	> 10000 nM	5 nM	> 30 mg/kg					
O.OC(CC1CCN(Cc2ccccc2)CC1)c1cccs1 (stereo unspecified)	3720 nM	446 nM	5 nM	> 30 mg/kg					
O.c1ccc(-c2ccc(OCC3CCN(CC4CC4)CC3)cc2)cc1	> 10000 nM	> 10000 nM	12 nM	7.5 mg/kg		> 30 mg/kg	> 30 mg/kg	30 mg/kg	
O=C(O)/C=C\C(=O)O.c1ccc(CCCOCC2CCN(Cc3ccccc3)CC2)cc1	839 nM	260 nM	3.2 nM		< 10 mg/kg				
Fc1ccc(OCC2CCN(CCC3CC3)CC2)cc1.O=C(O)/C=C/C(=O)O	428 nM		3 nM	3.1 mg/kg		< 10 mg/kg		4.5 mg/kg	
CN(C)c1cccc(OCC2CCN(CC3CC3)CC2)c1.O	7330 nM	1158 nM	5 nM		< 10 mg/kg				
Fc1ccc(OCC2CCN(Cc3ccc4ccccc4c3)CC2)cc1	4340 nM	118 nM	51 nM	1.7 mg/kg					
N#Cc1ccc(OCC2CCN(CC3CC3)CC2)cc1	> 10000 nM	2818 nM	10 nM	1.7 mg/kg		29 mg/kg		2.6 mg/kg	
COc1ccc(C(O)CC2CCN(Cc3ccccc3)CC2)cc1.Cl (stereo unspecified)	> 10000 nM	187 nM	20 nM	> 30 mg/kg					
Cl.Fc1ccc(OCC2CCN(Cc3ccccc3)CC2)cc1.O	870 nM	28 nM	2 nM	4 mg/kg			> 30 mg/kg	8.2 mg/kg	
CC(C)(C)c1ccc(COCCC2CCN(Cc3ccccc3)CC2)cc1.Cl	6750 nM	939 nM	4.5 nM		> 10 mg/kg				

SMILES	IC50 [2]	Ki [3]	Ki [4]	ED50 [1]	ED50 [5]	ED50 [6]	ED50 [7]	ED50 [8]	ED50 [9]
Cl.Fc1ccc(COCC2CCN(Cc3ccc4ccccc4c3)CC2)cc1	305 nM	251 nM			> 10 mg/kg				
Cl.Fc1c(F)c(F)c(OCC2CCN(CC3CC3)CC2)c(F)c1F	5680 nM	3356 nM	10 nM	26.2 mg/kg					
Cl.c1ccc(CCCCCOCC2CCN(Cc3ccccc3)CC2)cc1	1850 nM	186 nM	26 nM		> 10 mg/kg				
Cl.c1ccc(CN2CCC(COc3ccc4ccccc4n3)CC2)cc1	6300 nM	311 nM	5.6 nM		< 10 mg/kg				
Cl.O.O=C(CC1CCN(CC2CC2)CC1)c1ccc(C(F)(F)F)cc1	> 10000 nM	278 nM	45 nM	6.6 mg/kg			> 30 mg/kg		> 30 mg/kg
Cl.c1ccc(COCC2CCN(Cc3ccccc3)CC2)cc1	> 10000 nM	> 1000 nM	4 nM		> 10 mg/kg				
Br.O=C(CC1CCN(CC2CC2)CC1)c1ccc(-c2ccccc2)cc1	1720 nM	547 nM	51 nM	4.7 mg/kg		10 mg/kg	> 30 mg/kg		8.4 mg/kg
Br.O=C(CC1CCN(CCC2CC2)CC1)c1ccc(F)cc1	220 nM	12 nM	11 nM	< 10 mg/kg					
Cl.c1ccc(CN2CCC(COC3CCCCC3)CC2)cc1	> 10000 nM	1363 nM	2 nM		< 10 mg/kg				
Cl.O.OC(Cc1ccc(F)cc1)C1CCN(Cc2ccccc2)CC1 (stereo unspecified)	789 nM	360 nM	3 nM	5 mg/kg			> 30 mg/kg	> 30 mg/kg	
Cl.Fc1ccc(COCC2CCN(Cc3ccc(-c4ccccc4)cc3)CC2)cc1	818 nM	> 1000 nM	14 nM		> 10 mg/kg				
Cl.c1ccc(CCCCOCC2CCN(Cc3ccccc3)CC2)cc1	4340 nM	224 nM	2 nM		> 10 mg/kg				
CCCCCN1CCC(COCc2ccc(F)cc2)CC1.Cl	1320 nM		9 nM		< 10 mg/kg				
Cl.OC(CC1CCN(Cc2ccccc2)CC1)c1ccc(F)cc1 (stereo unspecified)	5660 nM	323 nM	8 nM	5 mg/kg		6.8 mg/kg	> 30 mg/kg	32 mg/kg	
Cl.Fc1ccc(OCC2CCN(CCc3ccc(Cl)cc3)CC2)cc1	368 nM	26 nM	5 nM	1.7 mg/kg		> 10 mg/kg		10 mg/kg	
OC(CCCN1CCN(c2ncc(F)cn2)CC1)c1ccc(F)cc1 (stereo unspecified) [BMY-14802]	2430 nM	410 nM	174 nM	6 mg/kg		2.3 mg/kg	> 90 mg/kg		45 mg/kg
C[C@@H]1CN(CCCn2c3ccccc3c3ccccc32)C[C@H](C)N1 [RIMCAZOLE]		2842 nM	820 nM	22 mg/kg			> 90 mg/kg		48 mg/kg

Continued, in another order:

IC50 [2]	Ki [3]	Ki [4]	SMILES	ED50 [1]	ED50 [5]	ED50 [6]	ED50 [7]	ED50 [8]	ED50 [9]
> 10000 nM	215 nM	13 nM	O.O=[N+]([O-])c1ccc(OCC2CCN(CC3CC3)CC2)cc1	0.85 mg/kg		> 10 mg/kg	> 30 mg/kg	1.4 mg/kg	
26000 nM	287 nM	3.5 nM	COc1ccc(COCC2CCN(Cc3ccccc3)CC2)cc1.O=C(O)/C=C\C(=O)O	> 30 mg/kg					
3900 nM	272 nM	2 nM	Fc1ccc(COCC2CCN(Cc3ccccc3)CC2)cc1.O=C(O)/C=C\C(=O)O	14 mg/kg					
> 10000 nM	1135 nM	53 nM	CS(=O)(=O)c1ccc(OCC2CCN(CC3CC3)CC2)cc1	> 30 mg/kg					
> 10000 nM	> 100 nM	35 nM	O.OCc1ccc(OCC2CCN(CC3CC3)CC2)cc1	> 30 mg/kg					
> 10000 nM	396 nM	83 nM	Fc1ccc(-c2ccc(OCC3CCN(CC4CC4)CC3)cc2)cc1	< 30 mg/kg					
2960 nM	> 100 nM	5 nM	O.c1ccc2cc(OCC3CCN(CC4CC4)CC3)ccc2c1		> 10 mg/kg				
381 nM	9 nM	2 nM	Fc1ccc(OCC2CCN(CC3CC3)CC2)cc1	2.9 mg/kg		10 mg/kg	> 30 mg/kg	12 mg/kg	
> 10000 nM	1705 nM	7 nM	O.O=C(Cc1ccc(F)cc1)C1CCN(Cc2ccncc2)CC1.O=C(O)/C=C\C(=O)O	10 mg/kg		28 mg/kg		38 mg/kg	
> 10000 nM	> 10000 nM	2 nM	O=C(O)/C=C\C(=O)O.c1ccc(CN2CCC(COC3CC3)CC2)cc1	> 30 mg/kg					
2350 nM	112 nM	34 nM	c1cc2cc(OCC3CCN(CC4CC4)CC3)ccc2[nH]1	< 30 mg/kg					
> 10000 nM	40 nM	4 nM	Cl.Clc1ccc(OCC2CCN(CC3CC3)CC2)cc1	4.4 mg/kg		27 mg/kg	> 30 mg/kg	26 mg/kg	
	281 nM	2 nM	Cl.Fc1ccc(COCC2CCN(Cc3ccc(Cl)cc3)CC2)cc1		< 10 mg/kg				
4210 nM	137 nM	8.3 nM	Cl.Clc1ccc(OCC2CCN(Cc3ccccc3)CC2)cc1	8 mg/kg		> 10 mg/kg		10 mg/kg	
1800 nM	1883 nM	55 nM	Br.COc1ccc(C(=O)CC2CCN(CC3CC3)CC2)cc1		> 10 mg/kg				
2000 nM	495 nM	8 nM	Br.O=C(CC1CCN(CC2CC2)CC1)c1ccc(Cl)cc1	0.46 mg/kg		30 mg/kg	> 30 mg/kg		14 mg/kg
219 nM	25 nM	22 nM	Cl.Fc1ccc(COCC2CCN(Cc3cccc4ccccc34)CC2)cc1	12 mg/kg					
970 nM	> 10000 nM	15 nM	COC(=O)c1ccc(COCC2CCN(Cc3ccccc3)CC2)cc1.Cl.O	> 30 mg/kg					

— ChEMBL document CHEMBL1125363, “Novel piperidine sigma receptor ligands as potential antipsychotic drugs” (J Med Chem, 1992)
